From article PMC4834983 (Journal of medicinal chemistry, 2015)
Entries after “also recorded” stand apart in the source; their conditions may differ. Blank lines part the entries; values can stand above or below the compound they belong to.

Columns and labels:
[1] = Cysteamine 1H NMR test for Michael acceptor reactivity; format: physicochemical; conditions: DMSO-d6, 1H NMR
Stat3:Stat3 = Stat3:Stat3 (Mus musculus, UniProt P42227); test: Cell-free EMSA, nuclear extracts pre-incubated with compound, hSIE probe; format: biochemical; conditions: 5 μM, 30 min pre-incubation, NIH3T3/v-Src nuclear extracts
Chain of Stat3:Stat3 (P42227 2-770 limits assumed): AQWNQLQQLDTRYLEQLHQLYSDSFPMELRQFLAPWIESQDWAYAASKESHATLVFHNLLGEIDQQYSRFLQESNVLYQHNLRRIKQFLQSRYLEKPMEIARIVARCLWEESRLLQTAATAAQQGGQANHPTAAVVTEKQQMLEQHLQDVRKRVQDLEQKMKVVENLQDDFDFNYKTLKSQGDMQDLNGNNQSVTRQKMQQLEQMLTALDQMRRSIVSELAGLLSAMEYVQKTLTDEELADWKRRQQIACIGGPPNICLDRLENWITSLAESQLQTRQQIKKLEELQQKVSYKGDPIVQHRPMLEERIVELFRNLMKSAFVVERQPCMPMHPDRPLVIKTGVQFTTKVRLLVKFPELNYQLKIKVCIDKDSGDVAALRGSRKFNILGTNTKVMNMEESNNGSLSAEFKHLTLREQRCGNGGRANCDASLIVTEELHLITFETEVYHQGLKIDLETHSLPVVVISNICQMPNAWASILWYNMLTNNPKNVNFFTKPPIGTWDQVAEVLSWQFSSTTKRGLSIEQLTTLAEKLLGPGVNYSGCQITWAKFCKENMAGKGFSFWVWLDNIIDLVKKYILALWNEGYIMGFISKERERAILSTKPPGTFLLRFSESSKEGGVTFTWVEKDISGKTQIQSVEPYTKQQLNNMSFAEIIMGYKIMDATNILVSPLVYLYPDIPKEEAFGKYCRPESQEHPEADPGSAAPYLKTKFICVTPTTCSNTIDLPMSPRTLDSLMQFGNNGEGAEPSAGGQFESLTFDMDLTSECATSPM

pYStat3 = test: Immunoblotting of pStat3 in treated U251MG cells; format: cell-based, human; conditions: for effect on pStat3 in treated tumor cells: 5 μM, glioma cells, immunoblotting
Summary of the method: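 Whole-cell lysates from U251MG cells given test compound at 5 μM for 0–24 h, or at 0–5 μM for 2 h. Immunoblotted for pY705Stat3 and total Stat3, with GAPDH as loading reference.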

G12 cells = test: Growth of glioma patient-derived xenograft cells in vitro; format: cell-based; conditions: Homo sapiens, read-out: inhibitory activity against G12 cell growth
Stat3 = Stat3 DNA-binding activity/EMSA of nuclear extracts from treated glioma cells; format: cell-based, human; conditions: for effect on Stat3 DNA-binding activity in treated tumor cells: 5 μM, glioma cells, EMSA
Stat5:Stat5 = test: Cell-free EMSA, EGF-stimulated NIH3T3/hEGFR nuclear extracts, MGFe probe; format: biochemical, mouse; conditions: 5 μM, 30 min pre-incubation
Summary of the method: (§1)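 Nuclear extracts from EGF-stimulated NIH3T3/hEGFR fibroblasts, containing active Stat1, Stat3 and Stat5, preincubated with 5 μM test compound for 30 min at room temperature. Then incubated 30 min with 32P-labelled probe before EMSA: hSIE (Stat1/Stat3 binding) or MGFe (bovine β-casein element; Stat1/Stat5 binding). STAT:DNA bands quantified as percent of control.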

NIH3T3 cells [2] = test: Colony survival assay; format: cell-based, mouse; conditions: 5 μM or less
Summary of the method: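 Cells seeded as single cells at 250 per well and treated once the next day with test compound (0–5 μM) for 72 h. Grown until large colonies were visible: 1 week for NIH3T3, 2 weeks for U251MG. Colonies stained with crystal violet for 4 h and counted.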

U251MG cells [3] = test: Scratch assay for migration; format: cell-based, human; conditions: 5 μM, 19-h treatment
Summary of the method: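 Sub-confluent U251MG monolayers wounded with pipette tips and treated once with test compound (0–5 μM) or DMSO vehicle. Cells allowed to migrate into the denuded area over 19 h, then imaged by microscopy at 10×.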

pErk1/2MAPK [4] = test: Immunoblotting, EGF-stimulated NIH3T3/hEGFR fibroblasts; format: cell-based, mouse; conditions: 5 μM pre-treatment
Summary of the method: (§2)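 NIH3T3/hEGFR fibroblasts pretreated with or without 5 μM test compound for 3 h, then stimulated with 1 μg/ml EGF for 12 min. Whole-cell lysates, equal total protein, immunoblotted for pStat1/Stat1, pStat5/Stat5 and pErk1/2/Erk1/2.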

pStat1 = test: as above; format: cell-based, mouse; conditions: 5 μM pre-treatment
Summary of the method: as §2

pS-Akt = test: Immunoblotting, U251MG glioma cells; format: cell-based, human; conditions: 5 μM
Summary of the method: (§3)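 U251MG cells given 5 μM test compound for 0–24 h. Whole-cell lysates of equal total protein immunoblotted for pErk1/2, Erk1/2, pS-Akt, Akt, pJAK2, JAK2, SOCS3 and PTP1B, with β-actin or GAPDH as loading reference.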

pStat3 = test: Immunoblotting of pStat3 in patient-derived xenograft cells; format: cell-based, human; conditions: 5 μM, 3 h
Summary of the method: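 Glioma patient-derived xenograft G22 cells (DMEM, 5–10% heat-inactivated FBS) given 5 μM test compound for 0–24 h. Whole-cell lysates immunoblotted for pStat3 and Stat3, with GAPDH as loading reference.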

G10 cells = test: Growth of glioma patient-derived xenograft cells in vitro; format: cell-based; conditions: Homo sapiens, read-out: inhibitory activity against growth of G10 cells
[5] = tested on: suppressors of cytokine signaling (SOCS)3; test: Immunoblotting, U251MG glioma cells; format: cell-based, human; conditions: 5 μM
Summary of the method: as §3

MCF-7 cells = test: CyQuant cell proliferation assay; format: cell-based; conditions: Homo sapiens, MCF7, 72 h, read-out: IC50 cell proliferation MCF-7
Summary of the method: (§4)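 CyQuant DNA-dye proliferation assay on cultured cells after 72 h exposure to test compound. Viability expressed relative to DMSO-treated control cells.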

pErk1/2MAPK [6] = test: Immunoblotting, U251MG glioma cells; format: cell-based, human; conditions: 5 μM
Summary of the method: as §3

G22 cells [7] = test: Growth of glioma patient-derived xenograft cells in vitro; format: cell-based; conditions: Homo sapiens, read-out: inhibitory activity against growth of G22 cells
Stat1:Stat1 = target: T1, Stat1:Stat1 (Mus musculus, UniProt P42225); test: Cell-free EMSA, EGF-stimulated NIH3T3/hEGFR nuclear extracts; format: biochemical; conditions: 5 μM, 30 min pre-incubation
T1 sequence (P42225 2-749 limits assumed): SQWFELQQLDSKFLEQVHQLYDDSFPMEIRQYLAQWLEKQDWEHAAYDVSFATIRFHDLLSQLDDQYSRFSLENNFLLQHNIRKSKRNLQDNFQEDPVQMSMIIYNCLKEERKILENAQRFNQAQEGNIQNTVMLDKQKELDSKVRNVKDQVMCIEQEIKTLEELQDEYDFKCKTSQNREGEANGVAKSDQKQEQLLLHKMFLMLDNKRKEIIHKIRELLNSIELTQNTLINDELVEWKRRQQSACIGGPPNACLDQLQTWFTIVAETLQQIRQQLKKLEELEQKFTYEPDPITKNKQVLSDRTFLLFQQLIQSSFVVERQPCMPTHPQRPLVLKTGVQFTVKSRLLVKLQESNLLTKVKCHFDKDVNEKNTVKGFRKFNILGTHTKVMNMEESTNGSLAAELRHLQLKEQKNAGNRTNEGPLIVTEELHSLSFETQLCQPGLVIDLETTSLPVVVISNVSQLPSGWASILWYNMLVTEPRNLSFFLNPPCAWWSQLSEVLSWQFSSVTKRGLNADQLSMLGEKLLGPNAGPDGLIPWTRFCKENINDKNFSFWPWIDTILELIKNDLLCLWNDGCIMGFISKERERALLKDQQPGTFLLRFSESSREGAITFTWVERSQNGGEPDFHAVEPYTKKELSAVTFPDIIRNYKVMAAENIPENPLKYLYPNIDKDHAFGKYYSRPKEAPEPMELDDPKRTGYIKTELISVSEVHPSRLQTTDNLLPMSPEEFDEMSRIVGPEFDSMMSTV
Summary of the method: as §1

pStat5 = test: Immunoblotting, EGF-stimulated NIH3T3/hEGFR fibroblasts; format: cell-based, mouse; conditions: 5 μM pre-treatment
Summary of the method: as §2

MDA-MB-231 cells = test: CyQuant cell proliferation assay; format: cell-based, human; conditions: Homo sapiens, MDA-MB-231, 72 h, read-out: IC50 cell proliferation MDA-MB-231
Summary of the method: as §4

G22 cells [8] = test: 3D spheroid assay; format: cell-based, human; conditions: 5 μM, treated once
[9] = tested on: protein tyrosine phosphatase (PTP)1B; test: Immunoblotting, U251MG glioma cells; format: cell-based, human; conditions: 5 μM
Summary of the method: as §3

U373MG cells = test: CyQuant cell proliferation assay; format: cell-based; conditions: Homo sapiens, U373 MG, 72 h, read-out: IC50 cell proliferation U373MG
Summary of the method: as §4

SF295 cells = test: CyQuant cell proliferation assay; format: cell-based; conditions: Homo sapiens, SF-295, 72 h, read-out: IC50 cell proliferation SF295
Summary of the method: as §4

U251MG cells [10] = test: Immunofluorescence staining/confocal microscopy of mitosis; format: cell-based, human; conditions: 15 h treatment
Summary of the method: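 U251MG cells on coverslips synchronised by double thymidine block (2 mM) and released for 9 h. Then given DMSO, 100 nM paclitaxel or 8 μM test compound for 15 h. Fixed in 4% paraformaldehyde, permeabilised with 0.1% digitonin and blocked in 0.2% BSA. Stained with anti-β-tubulin (1:350) and anti-MAP1B (1:300) for 1 h at room temperature, then fluorescent secondaries and DAPI; confocal imaging.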

NIH3T3 cells [11] = test: CyQuant cell proliferation assay; format: cell-based, mouse; conditions: 5 μM
Summary of the method: as §4

U251MG cells [12] = test: CyQuant cell proliferation assay; format: cell-based, human
Summary of the method: as §4

U251MG cells [13] = test: Apoptosis by PARP or caspase cleavage; format: cell-based, human; conditions: 24 or 48 h

Michael acceptor reaction with cysteamine [1]: Michael acceptor reactions have occurred
IC50 (MCF-7 cells): 4.8 to 9.6 µM
Stat3:Stat3/DNA-binding activity (complexation), cell-free EMSA (Stat3:Stat3): diminished
effect on Stat1:Stat1 activity, cell-free EMSA (Stat1:Stat1): weak effects
IC50 (MDA-MB-231 cells): 5.2 to 9.1 µM
Structure (SMILES): C/C=C(\C)C(=O)O[C@H]1C[C@@H](C)[C@]2(OC)CC[C@](C)(/C=C3/OC(=O)C(COC(C)=O)=C31)O2 [Compound 10]
inhibition at 5 µM (G12 cells): 25 to 35%
effect on Stat3 DNA-binding activity in treated tumor cells (Stat3): strongly inhibited
effect on Stat5:Stat5 activity, cell-free EMSA (Stat5:Stat5): weak effects
effects on NIH3T3 colony numbers (NIH3T3 cells [2]): moderate or none
migration into the denuded area (U251MG cells [3]): slowed migration
effect on EGF-stimulated pErk1/2MAPK levels (pErk1/2MAPK [4]): no effect
effect on EGF-stimulated pStat1 levels (pStat1): no effect
effect on pS-Akt levels (pS-Akt): no effects
effect on Phospho-Stat3 in G22 cells (pStat3): moderate inhibition
inhibition at 5 µM (G10 cells): 45 to 60%
effect on SOCS3 levels [5]: no effects
effect on pErk1/2MAPK levels (pErk1/2MAPK [6]): no effects
inhibition at 5 µM (G22 cells [7]): 45 to 60%
effect on pStat3 in treated tumor cells (pYStat3): strongly inhibited
effect on EGF-stimulated pStat5 levels (pStat5): no effect
3D spheroid growth (G22 cells [8]): modest
effect on PTP1B levels [9]: no effects
IC50 (U373MG cells): 6.6 to 8.2 µM
IC50 (SF295 cells): 7.4 to 18.3 µM

Stat3:Stat3/DNA-binding activity (complexation), cell-free EMSA (Stat3:Stat3): diminished
effect on Stat1:Stat1 activity, cell-free EMSA (Stat1:Stat1): weak effects
Structure (SMILES): CC(=O)OCC1=C2/C(=C\[C@@]3(C)CC[C@](O)(O3)[C@H](C)C[C@@H]2O)OC1=O [Compound 11]
effect on Stat3 DNA-binding activity in treated tumor cells (Stat3): weak effect
effect on Stat5:Stat5 activity, cell-free EMSA (Stat5:Stat5): weak effects
effect on pStat3 in treated tumor cells (pYStat3): weak effect
chromatid structures and sister-chromatids segregation (mitosis) (U251MG cells [10]): minimal effect

IC50 (MCF-7 cells): 4.8 to 9.6 µM
Stat3:Stat3/DNA-binding activity (complexation), cell-free EMSA (Stat3:Stat3): diminished
effect on Stat1:Stat1 activity, cell-free EMSA (Stat1:Stat1): weak effects
IC50 (MDA-MB-231 cells): 5.2 to 9.1 µM
Structure (SMILES): C/C=C(/C)C(=O)O[C@H]1C[C@@H](C)[C@]2(O)CC[C@](C)(/C=C3/OC(=O)C(COC(C)=O)=C31)O2 [Compound 20]
effect on Stat3 DNA-binding activity in treated tumor cells (Stat3): strongly inhibited
effect on Stat5:Stat5 activity, cell-free EMSA (Stat5:Stat5): weak effects
effect on EGF-stimulated pErk1/2MAPK levels (pErk1/2MAPK [4]): no effect
effect on EGF-stimulated pStat1 levels (pStat1): no effect
effect on pS-Akt levels (pS-Akt): no effects
effect on SOCS3 levels [5]: no effects
effect on pErk1/2MAPK levels (pErk1/2MAPK [6]): no effects
effect on pStat3 in treated tumor cells (pYStat3): strongly inhibited
effect on EGF-stimulated pStat5 levels (pStat5): no effect
effect on PTP1B levels [9]: no effects
IC50 (U373MG cells): 6.6 to 8.2 µM
IC50 (SF295 cells): 7.4 to 18.3 µM

IC50 (Stat3; Homo sapiens, U-251, read-out: IC50 Stat3 DNA-binding activity in treated cells): 0.5 to 2.5 µM
Stat3:Stat3/DNA-binding activity (complexation), cell-free EMSA (Stat3:Stat3): diminished
Structure (SMILES): C/C=C(\C)C(=O)OCC1=C2/C(=C\[C@@]3(C)CC[C@](O)(O3)[C@H](C)C[C@@H]2OC(=O)/C(C)=C/C)OC1=O [Compound 38]
effect on Stat3 DNA-binding activity in treated tumor cells (Stat3): suppressed
effect on NIH3T3 growth (NIH3T3 cells [11]): inhibited NIH3T3 growth
effect on pStat3 in treated tumor cells (pYStat3): suppressed
activity against U251MG cell growth (U251MG cells [12]; 5 μM): retained or improved the inhibitory potency

The remaining lines, values behind:

Structure (SMILES): C=C(C)C(=O)O[C@H]1C[C@@H](C)[C@]2(OC)CC[C@](C)(/C=C3/OC(=O)C(COC(C)=O)=C31)O2 [Compound 9]
Michael acceptor reaction with cysteamine [1]: indicative of Michael acceptor reactions
Stat3:Stat3/DNA-binding activity (complexation), cell-free EMSA (Stat3:Stat3): no effect; also recorded: only weakly inhibited
effect on pStat3 in treated tumor cells (pYStat3): little impact

Structure (SMILES): C=C1C(=O)O[C@@H]2/C=C(\C)CC/C=C(\C)CC[C@@H]12 [costunolide, reference compound]
Michael acceptor reaction with cysteamine [1]: formation of diastereomeric Michael adduct mixtures
Stat3 activity in tumor cells, control compounds (pYStat3; Fig. S5E(ii)): did not inhibit
cell growth activity, control compounds (U251MG cells [12]; panel of cell lines, Fig. S5E(i)): poorly-active or non-specific in activity

Structure (SMILES): CC(=O)O[C@H]1C(=O)[C@@]2(C)[C@H]([C@H](OC(=O)c3ccccc3)[C@]3(O)C[C@H](OC(=O)[C@H](O)[C@@H](NC(=O)c4ccccc4)c4ccccc4)C(C)=C1C3(C)C)[C@]1(OC(C)=O)CO[C@@H]1C[C@@H]2O [paclitaxel, reference compound]
apoptosis measured by PARP or caspase cleavage (U251MG cells [13]): induced apoptosis
chromatid structures and sister-chromatids segregation (mitosis) (U251MG cells [10]): caused strong defects

Structure (SMILES): CN[C@@H]1C[C@H]2O[C@@](C)([C@@H]1OC)n1c3ccccc3c3c4c(c5c6ccccc6n2c5c31)C(=O)NC4 [staurosporine]
apoptosis measured by PARP or caspase cleavage (U251MG cells [13]): induced apoptosis
